Tested on: patients with advanced solid tumors or multiple myeloma
Experiment: phase 1 dose escalation: safety, tolerability, DLT, MTD
Format: in vivo, human
Outline: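 Modified accelerated titration from 7.5 mg, oral daily in 28-day cycles. Single-patient cohorts used 100% increments until the first drug-related grade ≥2 toxicity, then 6-patient cohorts used ~50% steps. A dose with ≥2 DLTs was nontolerated. MTD was the last lower dose with 0–1 of 6 DLTs in cycle 1. Adverse events were graded by NCI CTCAE version 4.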

SMILES: CO[C@H]1CC[C@H](N2C(=O)CNc3ncc(-c4ccc(C(C)(C)O)nc4)nc32)CC1 [CC‐223]
- Arthralgia (treatment‐related AE) (7.5 mg, Any Grade): 0 n (%)
- Asthenia (treatment‐related AE) (7.5 mg, Any Grade): 0 n (%)
- Decreased appetite (treatment‐related AE) (7.5 mg, Any Grade): 0 n (%)
- Diarrhea (treatment‐related AE) (7.5 mg, Any Grade): 0 n (%)
- Dry mouth (treatment‐related AE) (7.5 mg, Any Grade): 0 n (%)
- Dysgeusia (treatment‐related AE) (7.5 mg, Any Grade): 1 (100) n (%)
- Dyspnea (treatment‐related AE) (7.5 mg, Any Grade): 0 n (%)
- Fatigue (treatment‐related AE) (7.5 mg, Any Grade): 1 (100) n (%)
- Hyperglycemia (treatment‐related AE) (7.5 mg, Any Grade): 0 n (%)
- Increased glycosylated hemoglobin (treatment‐related AE) (7.5 mg, Any Grade): 0 n (%)
- Mucositis (treatment‐related AE) (7.5 mg, Any Grade): 0 n (%)
- Nausea (treatment‐related AE) (7.5 mg, Any Grade): 1 (100) n (%)
- Pruritus (treatment‐related AE) (7.5 mg, Any Grade): 0 n (%)
- Rash (treatment‐related AE) (7.5 mg, Any Grade): 0 n (%)
- Rash pruritic (treatment‐related AE) (7.5 mg, Any Grade): 0 n (%)
- Thrombocytopenia (treatment‐related AE) (7.5 mg, Any Grade): 0 n (%)
- Vomiting (treatment‐related AE) (7.5 mg, Any Grade): 0 n (%)
- Arthralgia (treatment‐related AE) (7.5 mg, Grade ≥3): 0 n (%)
- Asthenia (treatment‐related AE) (7.5 mg, Grade ≥3): 0 n (%)
- Decreased appetite (treatment‐related AE) (7.5 mg, Grade ≥3): 0 n (%)
- Diarrhea (treatment‐related AE) (7.5 mg, Grade ≥3): 0 n (%)
- Dry mouth (treatment‐related AE) (7.5 mg, Grade ≥3): 0 n (%)
- Dysgeusia (treatment‐related AE) (7.5 mg, Grade ≥3): 0 n (%)
- Dyspnea (treatment‐related AE) (7.5 mg, Grade ≥3): 0 n (%)
- Fatigue (treatment‐related AE) (7.5 mg, Grade ≥3): 0 n (%)
- Hyperglycemia (treatment‐related AE) (7.5 mg, Grade ≥3): 0 n (%)
- Increased glycosylated hemoglobin (treatment‐related AE) (7.5 mg, Grade ≥3): 0 n (%)
- Mucositis (treatment‐related AE) (7.5 mg, Grade ≥3): 0 n (%)
- Nausea (treatment‐related AE) (7.5 mg, Grade ≥3): 0 n (%)
- Pruritus (treatment‐related AE) (7.5 mg, Grade ≥3): 0 n (%)
- Rash (treatment‐related AE) (7.5 mg, Grade ≥3): 0 n (%)
- Rash pruritic (treatment‐related AE) (7.5 mg, Grade ≥3): 0 n (%)
- Thrombocytopenia (treatment‐related AE) (7.5 mg, Grade ≥3): 0 n (%)
- Vomiting (treatment‐related AE) (7.5 mg, Grade ≥3): 0 n (%)
- Dose interruptions (15 mg): 2
- Dose reductions (15 mg): 0
- Arthralgia (treatment‐related AE) (15 mg, Any Grade): 0 n (%)
- Asthenia (treatment‐related AE) (15 mg, Any Grade): 1 (50) n (%)
- Decreased appetite (treatment‐related AE) (15 mg, Any Grade): 0 n (%)
- Diarrhea (treatment‐related AE) (15 mg, Any Grade): 1 (50) n (%)
- Dry mouth (treatment‐related AE) (15 mg, Any Grade): 0 n (%)
- Dysgeusia (treatment‐related AE) (15 mg, Any Grade): 1 (50) n (%)
- Dyspnea (treatment‐related AE) (15 mg, Any Grade): 0 n (%)
- Fatigue (treatment‐related AE) (15 mg, Any Grade): 1 (50) n (%)
- Hyperglycemia (treatment‐related AE) (15 mg, Any Grade): 0 n (%)
- Increased glycosylated hemoglobin (treatment‐related AE) (15 mg, Any Grade): 0 n (%)
- Mucositis (treatment‐related AE) (15 mg, Any Grade): 1 (50) n (%)
- Nausea (treatment‐related AE) (15 mg, Any Grade): 0 n (%)
- Pruritus (treatment‐related AE) (15 mg, Any Grade): 1 (50) n (%)
- Rash (treatment‐related AE) (15 mg, Any Grade): 1 (50) n (%)
- Rash pruritic (treatment‐related AE) (15 mg, Any Grade): 0 n (%)
- Thrombocytopenia (treatment‐related AE) (15 mg, Any Grade): 0 n (%)
- Vomiting (treatment‐related AE) (15 mg, Any Grade): 0 n (%)
- Arthralgia (treatment‐related AE) (15 mg, Grade ≥3): 0 n (%)
- Asthenia (treatment‐related AE) (15 mg, Grade ≥3): 0 n (%)
- Decreased appetite (treatment‐related AE) (15 mg, Grade ≥3): 0 n (%)
- Diarrhea (treatment‐related AE) (15 mg, Grade ≥3): 0 n (%)
- Dry mouth (treatment‐related AE) (15 mg, Grade ≥3): 0 n (%)
- Dysgeusia (treatment‐related AE) (15 mg, Grade ≥3): 0 n (%)
- Dyspnea (treatment‐related AE) (15 mg, Grade ≥3): 0 n (%)
- Fatigue (treatment‐related AE) (15 mg, Grade ≥3): 0 n (%)
- Hyperglycemia (treatment‐related AE) (15 mg, Grade ≥3): 0 n (%)
- Increased glycosylated hemoglobin (treatment‐related AE) (15 mg, Grade ≥3): 0 n (%)
- Mucositis (treatment‐related AE) (15 mg, Grade ≥3): 0 n (%)
- Nausea (treatment‐related AE) (15 mg, Grade ≥3): 0 n (%)
- Pruritus (treatment‐related AE) (15 mg, Grade ≥3): 0 n (%)
- Rash (treatment‐related AE) (15 mg, Grade ≥3): 0 n (%)
- Rash pruritic (treatment‐related AE) (15 mg, Grade ≥3): 0 n (%)
- Thrombocytopenia (treatment‐related AE) (15 mg, Grade ≥3): 0 n (%)
- Vomiting (treatment‐related AE) (15 mg, Grade ≥3): 0 n (%)
- Dose interruptions (30 mg): 8
- Dose reductions (30 mg): 0
- Arthralgia (treatment‐related AE) (30 mg, Any Grade): 0 n (%)
- Asthenia (treatment‐related AE) (30 mg, Any Grade): 2 (22) n (%)
- Decreased appetite (treatment‐related AE) (30 mg, Any Grade): 4 (44) n (%)
- Diarrhea (treatment‐related AE) (30 mg, Any Grade): 3 (33) n (%)
- Dry mouth (treatment‐related AE) (30 mg, Any Grade): 1 (11) n (%)
- Dysgeusia (treatment‐related AE) (30 mg, Any Grade): 0 n (%)
- Dyspnea (treatment‐related AE) (30 mg, Any Grade): 1 (11) n (%)
- Fatigue (treatment‐related AE) (30 mg, Any Grade): 4 (44) n (%)
- Hyperglycemia (treatment‐related AE) (30 mg, Any Grade): 4 (44) n (%)
- Increased glycosylated hemoglobin (treatment‐related AE) (30 mg, Any Grade): 0 n (%)
- Mucositis (treatment‐related AE) (30 mg, Any Grade): 2 (22) n (%)
- Nausea (treatment‐related AE) (30 mg, Any Grade): 4 (44) n (%)
- Pruritus (treatment‐related AE) (30 mg, Any Grade): 1 (11) n (%)
- Rash (treatment‐related AE) (30 mg, Any Grade): 1 (11) n (%)
- Rash pruritic (treatment‐related AE) (30 mg, Any Grade): 1 (11) n (%)
- Thrombocytopenia (treatment‐related AE) (30 mg, Any Grade): 1 (11) n (%)
- Vomiting (treatment‐related AE) (30 mg, Any Grade): 2 (22) n (%)
- Arthralgia (treatment‐related AE) (30 mg, Grade ≥3): 0 n (%)
- Asthenia (treatment‐related AE) (30 mg, Grade ≥3): 0 n (%)
- Decreased appetite (treatment‐related AE) (30 mg, Grade ≥3): 0 n (%)
- Diarrhea (treatment‐related AE) (30 mg, Grade ≥3): 0 n (%)
- Dry mouth (treatment‐related AE) (30 mg, Grade ≥3): 0 n (%)
- Dysgeusia (treatment‐related AE) (30 mg, Grade ≥3): 0 n (%)
- Dyspnea (treatment‐related AE) (30 mg, Grade ≥3): 0 n (%)
- Fatigue (treatment‐related AE) (30 mg, Grade ≥3): 0 n (%)
- Hyperglycemia (treatment‐related AE) (30 mg, Grade ≥3): 2 (22) n (%)
- Increased glycosylated hemoglobin (treatment‐related AE) (30 mg, Grade ≥3): 0 n (%)
- Mucositis (treatment‐related AE) (30 mg, Grade ≥3): 0 n (%)
- Nausea (treatment‐related AE) (30 mg, Grade ≥3): 0 n (%)
- Pruritus (treatment‐related AE) (30 mg, Grade ≥3): 0 n (%)
- Rash (treatment‐related AE) (30 mg, Grade ≥3): 0 n (%)
- Rash pruritic (treatment‐related AE) (30 mg, Grade ≥3): 0 n (%)
- Thrombocytopenia (treatment‐related AE) (30 mg, Grade ≥3): 0 n (%)
- Vomiting (treatment‐related AE) (30 mg, Grade ≥3): 0 n (%)
- Dose interruptions (45 mg): 5
- Dose reductions (45 mg): 1
- Arthralgia (treatment‐related AE) (45 mg, Any Grade): 2 (22) n (%)
- Asthenia (treatment‐related AE) (45 mg, Any Grade): 1 (11) n (%)
- Decreased appetite (treatment‐related AE) (45 mg, Any Grade): 3 (33) n (%)
- Diarrhea (treatment‐related AE) (45 mg, Any Grade): 4 (44) n (%)
- Dry mouth (treatment‐related AE) (45 mg, Any Grade): 2 (22) n (%)
- Dysgeusia (treatment‐related AE) (45 mg, Any Grade): 2 (22) n (%)
